Screening data (PubChem)
Hits are enriched below; roughly 2.3% of the tested compounds scored in any of these assays.
CHT inh = human CHT choline transport inhibition. AID 488975. B-score at 10 µM. CHT-expressing cells, membrane potential dye, choline response; active compounds read low. 0.86% of 310,000 active;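 active means B-score over 3 SD under the library average, and starting fluorescence ratio not unusually high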;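 further: choline stimulus applied at its EC90 after an EC20 pre-addition; B-score computed on integrated fluorescence ratio after choline addition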
NR2F2 inh = inhibitors of human COUP-TFII (NR2F2) | inhibition, % at 8.6 µM | 0.7% of 370,000 active | HEK293T NGFI-A luciferase reporter, luminescence | P24468;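 active means inhibition above a per-plate cutoff, mean inhibition of test wells between control levels plus 3 SD, cut at about 38% in these data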;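 further: cells cotransfected with COUP-TFII expression vector driving the NGFI-A reporter; 0% = median of COUP-TF2 test wells and 100% = reporter-only cells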
Target sequence (P24468 whole entry, looked up): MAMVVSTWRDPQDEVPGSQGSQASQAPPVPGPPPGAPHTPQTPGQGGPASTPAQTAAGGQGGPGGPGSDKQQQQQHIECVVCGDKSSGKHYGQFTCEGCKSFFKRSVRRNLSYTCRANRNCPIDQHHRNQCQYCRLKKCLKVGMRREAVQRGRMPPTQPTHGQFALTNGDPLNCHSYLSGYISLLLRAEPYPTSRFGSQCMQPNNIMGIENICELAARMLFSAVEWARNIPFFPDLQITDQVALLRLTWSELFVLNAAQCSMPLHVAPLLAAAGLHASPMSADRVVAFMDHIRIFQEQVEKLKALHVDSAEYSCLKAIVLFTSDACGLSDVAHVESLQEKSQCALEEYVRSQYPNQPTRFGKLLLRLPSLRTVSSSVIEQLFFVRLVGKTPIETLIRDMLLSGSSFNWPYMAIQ
NR2E3 ag-1 = human photoreceptor-specific nuclear receptor agonism; Q9Y5X4; CHO-S Gal4-NCOR/VP16-NR2E3 two-hybrid, luciferase; inhibition of corepressor binding, % at 3.98 µM; 0.35% of 360,000 active; AID 602229;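 active means inhibition above the mean of all tested compounds plus 3 SD, cut at about 70% in these data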;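 further: 0% = DMSO with NR2E3 transfected cells and 100% = cells lacking NR2E3 construct; higher means lower luciferase signal from less NR2E3 corepressor binding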
CHT PAM = human CHT allosteric activation; Q9GZV3; CHT-expressing cells, membrane potential dye, choline EC20; active compounds read high; LV-AA mutant CHT in HEK293 cells; B-score at 10 µM; 0.49% of 310,000 active;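 active means initial fluorescence not abnormally high and integrated response B-score, plate-corrected, over 3 SD above library mean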
NR2E3 ag-2 = agonists of human nuclear receptor NR2E3. AID 2300. 0.12% of 320,000 active. Q9Y5X4. inhibition of corepressor binding, % at 4.78 µM. GST-NR2E3/biotin-RetCOR TR-FRET, 1536-well;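 active means percent inhibition above the cutoff of mean plus 3 SD of all tested compounds, set per screening campaign, cut at about 20% in these data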;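 further: 0% = DMSO wells and 100% = biotin wells as full block of FRET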
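System: GST-NR2E3 and biotin-RetCOR proteins; probe or stimulus: 7 nM biotin-RetCOR; doses: compound at 4.8 µM, single dose; schedule: Compound–protein incubation for 5 h at 4 °C; detection: time-resolved FRET; read-out: percent inhibition; controls: biotin wells as high control, 0.6% DMSO wells as low control; format: 1536-well plates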
GalR3 antagonist = antagonists of human GalR3. HEK293 GalR3-CNG cAMP membrane potential fluorescence; galR3 body fused to GalR1 C-terminus. inhibition, % at 3 µM. 0.44% of 360,000 active;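 active means inhibition above the screen-wide average plus 3 SD, cut at about 13% in these data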;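 further: forskolin and galanin both at EC90 stimulate the cells; cAMP rise reported by CNG channel membrane potential dye signal; 0% = forskolin plus galanin with DMSO and 100% = forskolin alone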
Target sequence (O60755 1-299 limits assumed): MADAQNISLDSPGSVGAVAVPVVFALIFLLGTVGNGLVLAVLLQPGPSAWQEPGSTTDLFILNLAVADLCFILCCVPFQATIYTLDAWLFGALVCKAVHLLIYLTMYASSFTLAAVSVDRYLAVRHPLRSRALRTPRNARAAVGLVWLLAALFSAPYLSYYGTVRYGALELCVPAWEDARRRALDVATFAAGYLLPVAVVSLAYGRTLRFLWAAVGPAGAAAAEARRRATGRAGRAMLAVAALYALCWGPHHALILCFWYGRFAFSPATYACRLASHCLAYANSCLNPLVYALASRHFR
CHT act confirm = confirmation of human choline transporter (CHT) activators | shares compounds with CHT PAM | CHT-expressing cells, membrane potential dye fluorescence (FDSS); % of choline EC20–EC90 response window; HEK293 expressing CHT LV-AA mutant; choline added at its EC20 | activation, % at 10 µM | 91% of 2,500 active;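 active means primary screen active, with duplicate mean activation above negative control mean plus 3 SD, cut at about 11% in these data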
HEK293 MP dye = activity in parental HEK293 cells lacking CHT; shares compounds with CHT PAM; membrane potential dye fluorescence (FDSS); measured after EC20 choline addition; ratio readout change at 10 µM, hits read low; 62% of 2,500 active;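 active means duplicate-averaged ratio beyond 3 SD from buffer wells, up or down, though filed actives are nearly all decreases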
Active calls of the source: *; i = inactive; . = no result given.

SMILES	CHT inh	NR2F2 inh	NR2E3 ag-1	CHT PAM	NR2E3 ag-2	GalR3 antagonist	CHT act confirm	HEK293 MP dye
COc1ccccc1OCC(O)Cn1c(=N)n(Cc2ccccc2)c2ccccc21 (stereo not given)	i	13.3	-24.7	9.55*	-1.1	-9.6	28.5*	i
O=C(CCC1CCCC1)c1c(O)c2ccccc2oc1=O	i	5.1	-33.0	i	0.9	.	.	.
CC(C)(C)n1nc2c(c1NC(=O)c1cc(Cl)ccc1[N+](=O)[O-])CS(=O)(=O)C2	i	2.9	-0.7	7.17*	1.2	-11.1	39.3*	i
Cc1cc(N2C(=O)C(O)=C(C(=O)c3ccc(C)o3)C2c2cccc(Cl)c2)no1 (stereo not given)	.	7.5	-2.8	.	.	-0.5	.	.
O=C(Cc1ccccc1)NC1CCCCN(Cc2ccc(Cl)cc2)C1=O (stereo not given)	.	2.0	.	.	.	.	.	.
CCCCNC(=O)C1CCCN(S(=O)(=O)c2c(C)noc2/C=C/c2cccs2)C1 (stereo not given)	i	4.2	0.9	i	1.5	-1.1	.	.
CN1CCN(c2nc3c(c(=O)[nH]c(=O)n3C)n2CCSc2nc3ccccc3s2)CC1	i	12.4	-8.3	9.23*	0.5	.	50.2*	-55.3*
Cc1c2ccccc2cc(Cc2ccccc2)[n+]1C	i	11.8	-8.7	6.73*	2.9	-9.7	67.5*	-75.6*
CCN1CCN(c2nc3c(c(=O)[nH]c(=O)n3C)n2CCCSc2ncccn2)CC1	i	0.7	-35.3	7.53*	1.0	-4.8	50.1*	-54.9*
C[C@H](O)[C@@H]1C(=O)N2CCc3c([nH]c4c(-c5ccc6c(c5)OCO6)cccc34)[C@@H]2C[C@@H]1N(C)C(=O)OCc1ccccc1	.	-2.4	.	.	.	.	.	.
CCOC(=O)C1(CCc2ccccc2)CCN(Cc2cc(OC)c(OC)cc2OC)CC1	i	5.4	6.0	10.5*	3.1	-9.1	55.9*	i
c1ccc(CCn2nnnc2CN2CCCc3ccccc32)cc1	i	-26.3	2.2	7.32*	0.5	10.0	8.2	i
Cc1cccc(C)c1NC(=O)c1cc(S(=O)(=O)N2CCc3ccccc32)cn1C	i	-18.1	-73.0	i	3.6	.	.	.
C#CCNC(=O)C[C@H]1C[C@@]2(C(=O)OC)C(=C[C@H](COCc3ccccc3)O[C@@H]2C)N(Cc2ccc(Cl)cc2Cl)C1=O	.	5.1	.	.	.	.	.	.
CCOC(=O)NC(Nc1sc2c(c1C(=O)OC)CCN(C)C2)(C(F)(F)F)C(F)(F)F	i	14.4	-30.4	7.59*	1.5	-4.4	8.0	-49.7*
COC(=O)[C@]12C[C@H](CC(=O)NCc3cccc4ccccc34)C(=O)N(Cc3ccco3)C1=C[C@H](C1CCCC1)O[C@@H]2C	.	10.9	.	.	.	.	.	.
Cc1ccc2c(c1)C(CS(=O)(=O)NCc1ccccc1)NC2 (stereo not given)	.	-10.6	.	.	.	.	.	.
COc1ccc(-c2nc3cnccn3c2Nc2ccc(C)cc2)cc1	i	-15.4	8.2	i	2.3	.	35.6*	-28.3*
C[C@@H](N)P(=O)(O)C[C@H](Cc1ccccc1)C(=O)O	.	-9.8	.	.	.	.	.	.
Cc1nn(Cc2c(F)c(F)c(F)c(F)c2F)c(C)c1NC(=O)c1cccc(COc2ccccc2Cl)c1	i	-52.4	-186.2	i	2.1	-2.5	.	.
Cc1ccc(OCC(O)Cn2c(=N)n(CCN3CCCCC3)c3ccccc32)cc1 (stereo not given)	i	2.4	-10.2	9.58*	-2.4	-9.1	19.5*	i
COc1cccc(C2=Nn3c(nnc3-c3ccccc3O)SC2)c1	i	-8.6	0.2	i	-1.9	-3.5	.	.
O=C(c1ccccc1CCc1ccccc1)N1CCN(c2ccccn2)CC1	i	3.9	0.5	6.51*	-0.8	-3.6	26.6*	i
O=[N+]([O-])c1ccc(C2=CSC3=NCCN23)cc1	i	15.4	-19.9	7.39*	0.6	-6.5	43.4*	-60.8*
CC(C)C[C@H]1COc2cc(N3CCCC3)ccc2S(=O)(=O)N1C	.	32.6	.	.	.	.	.	.
SMILES	CHT inh	NR2F2 inh	NR2E3 ag-1	CHT PAM	NR2E3 ag-2	GalR3 antagonist	CHT act confirm	HEK293 MP dye
CCN(Cc1ccccc1)C(=O)c1nn(-c2ccc(OC)cc2)c(=O)c2c1c1ccccc1n2C	i	4.2	14.4	i	2.5	-6.9	46.4*	i
COC(=O)Nc1ccc(S(=O)(=O)Nc2ncccn2)cc1	i	0.5	-10.9	i	-3.0	-5.8	.	.
O=C(N/N=C/c1ccco1)c1ccc(N2CCCC2=O)cc1	i	7.8	-26.0	7.73*	-1.4	-6.0	59.4*	-70.5*
c1ccc(-c2csc(Nc3cccnc3)n2)nc1	i	-12.0	-67.4	i	1.0	-5.4	50.1*	-55.3*
CCN(CC)c1ccc(/C=N/NC(=O)OC)c(O)c1	i	-41.8	-7.8	i	-5.9	-0.2	.	.
CCc1ccc(OCC(=O)N/N=C/c2cc([N+](=O)[O-])ccc2N2CCOCC2)cc1	i	-3.1	-57.3	i	-1.5	-5.5	23.4*	i
O=C(CCC1CCCCC1)NCCN1C2=NC[C@H](Cc3ccccc3)N2C[C@H]1Cc1ccc(O)cc1	i	-5.0	-32.9	6.8*	1.9	-6.5	40.2*	i
COc1ccc(CN2C/C(=C/c3ccc(C)cc3)N3C(=O)C[C@@H](c4ccccc4)N=C23)c(OC)c1	.	-10.8	.	.	.	.	.	.
Cc1cc(C(=O)CSc2ncnc3ccccc23)c(C)n1C1CC1	.	1.7	19.5	.	1.8	-7.3	.	.
CC1CCCN(c2c3c(nc4ccccc24)CCCC3)C1 (stereo not given)	i	-7.2	-19.8	i	2.7	-13.1	20.2*	i
Cc1nnc(SCCn2c(N3CCN(C)CC3)nc3c2c(=O)[nH]c(=O)n3C)s1	i	-7.9	-3.4	6.87*	-0.5	-1.0	58.8*	-67.2*
COc1ccc([N+](=O)[O-])cc1C(=O)NC1CCN(Cc2ccccc2)CC1	i	10.8	12.8	6.87*	-2.6	-6.8	45.6*	-42.6*
C=CCN1[C@@H](CC(C)C)COc2cccc(N3CCSCC3)c2S1(=O)=O	.	-6.0	.	.	.	.	.	.
CN1CCCCC1=NCCCn1cnc2c1c(=O)n(C)c(=O)n2C	i	-0.3	-3.4	7.16*	2.0	-4.9	46.7*	-49.4*
CCOC(=O)c1cc(-c2ccccc2)nc2c1c(C)nn2-c1ccccn1	i	1.3	-25.0	8.59*	-1.6	-5.6	7.1	i
